In ChEMBL document CHEMBL4118164, “Discovery of (E)-1-amino-4-phenylbut-3-en-2-ol derivatives as novel neuraminidase inhibitors” (Bioorg Med Chem Lett, 2018):

Target: Neuraminidase (Influenza A virus, UniProt B4URF0)
Test: Inhibition of Influenza A H1N1 virus neuraminidase activity preincubated for 2 mins followed by MUNANA substrate addition measured after 30 mins by […]
Summary of the method: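 Test compounds were dissolved in DMSO as stock solutions and diluted with assay buffer to four concentrations, spaced tenfold apart. Neuraminidase inhibition was measured with a commercial neuraminidase-inhibitor screening kit using a fluorescent read-out. IC50 values are means of three or more experiments.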

Neuraminidase, sequence (B4URF0 whole entry): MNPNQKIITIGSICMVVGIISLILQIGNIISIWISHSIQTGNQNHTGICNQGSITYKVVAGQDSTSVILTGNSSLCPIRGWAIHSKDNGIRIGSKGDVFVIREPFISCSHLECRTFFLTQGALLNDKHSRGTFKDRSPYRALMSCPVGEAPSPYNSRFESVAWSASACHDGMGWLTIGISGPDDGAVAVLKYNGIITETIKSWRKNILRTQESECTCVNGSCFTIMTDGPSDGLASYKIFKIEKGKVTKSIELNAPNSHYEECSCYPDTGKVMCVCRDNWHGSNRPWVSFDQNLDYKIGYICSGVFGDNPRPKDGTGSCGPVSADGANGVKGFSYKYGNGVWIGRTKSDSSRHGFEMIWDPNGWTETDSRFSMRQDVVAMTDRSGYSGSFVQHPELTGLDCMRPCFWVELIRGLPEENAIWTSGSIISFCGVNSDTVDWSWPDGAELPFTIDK

Row | Structure (SMILES) | IC50
1 | NCC(O)c1ccccc1 (stereo unspecified) | 870 µM
2 | NCC(O)/C=C/c1ccccc1 (stereo unspecified) [listing 1 of 2 here] | 214 µM
3 | CC(C)(C)OC(=O)/N=C(\NCC(O)/C=C/c1ccccc1)NC(=O)OC(C)(C)C (stereo unspecified) | 103 µM
4 | NCC(O)c1ccsc1 (stereo unspecified) | 8900 µM
5 | O=S(=O)(NCC(O)/C=C/c1ccccc1)c1ccccc1 (stereo unspecified) | 7.6 µM
6 | COc1cccc(S(=O)(=O)NCC(O)/C=C/c2ccccc2)c1 (stereo unspecified) | 7.2 µM
7 | Cc1ccc(CN(Cc2ccc(C)cc2)CC(O)/C=C/c2ccccc2)cc1 (stereo unspecified) | 50.7 µM
8 | COc1ccccc1S(=O)(=O)NCC(O)/C=C/c1ccccc1 (stereo unspecified) | 8 µM
9 | COc1ccc(S(=O)(=O)NCC(O)/C=C/c2ccccc2)cc1 (stereo unspecified) | 6.4 µM
10 | COc1ccccc1C(O)CN (stereo unspecified) | 5200 µM
11 | OC(/C=C/c1ccccc1)CN(Cc1ccccc1)Cc1ccccc1 (stereo unspecified) | 41.5 µM
12 | COC(=O)c1ccc(C(=O)NCC(/C=C/c2ccccc2)OC(=O)c2ccc(C(=O)OC)cc2)cc1 (stereo unspecified) | 40.5 µM
13 | COc1cccc(C(O)CN)c1 (stereo unspecified) | 6100 µM
14 | O=S(=O)(NCC(O)/C=C/c1ccccc1)c1ccc(OCc2ccccc2)cc1 (stereo unspecified) | 11.1 µM
15 | N#Cc1ccc(CN(Cc2ccc(C#N)cc2)CC(O)/C=C/c2ccccc2)cc1 (stereo unspecified) | 49.8 µM
16 | COC(=O)c1ccc(S(=O)(=O)NCC(O)/C=C/c2ccccc2)cc1 (stereo unspecified) | 13.3 µM
17 | NCC(O)/C=C/c1ccccc1 (stereo unspecified) [listing 2 of 2 here] | 207 µM
18 | N#Cc1ccc(S(=O)(=O)NCC(O)/C=C/c2ccccc2)cc1 (stereo unspecified) | 11.4 µM
19 | O=S(=O)(NCC(O)/C=C/c1ccccc1)c1ccc(Br)cc1 (stereo unspecified) | 9.4 µM
20 | Cc1ccc(C(=O)NCC(/C=C/c2ccccc2)OC(=O)c2ccc(C)cc2)cc1 (stereo unspecified) | 61.5 µM
21 | Cc1ccc(S(=O)(=O)NCC(O)/C=C/c2ccccc2)cc1 (stereo unspecified) | 7.6 µM
22 | N#Cc1ccc(C(=O)NCC(/C=C/c2ccccc2)OC(=O)c2ccc(C#N)cc2)cc1 (stereo unspecified) | 33 µM
23 | CC(C)(C)OC(=O)NCC(O)/C=C/c1ccccc1 (stereo unspecified) | 106 µM
24 | O=S(=O)(NCC(O)/C=C/c1ccccc1)c1ccc(F)cc1 (stereo unspecified) | 7.9 µM
25 | O=S(=O)(NCC(O)/C=C/c1ccccc1)c1ccc(Cl)cc1 (stereo unspecified) | 9.2 µM
26 | OC(/C=C/c1ccccc1)CN(Cc1ccc(C(F)(F)F)cc1)Cc1ccc(C(F)(F)F)cc1 (stereo unspecified) | 32.8 µM
